Experimental data: ChEMBL document CHEMBL3352355, “Synthesis of novel polysubstituted (2SR,4RS)-2-heteroaryltetrahydro-1,4-epoxy-1-benzazepines and cis-2-heteroaryl-4-hydroxytetrahydro-1H-1-benzazepines as antiparasitic agents” (Eur J Med Chem, 2014)

How the values were obtained:
[1] = Selectivity index, ratio of CC50 for African green monkey Vero cells to IC50 for epimastigote stage of Trypanosoma cruzi; format: functional
Procedure, shortened: (§1)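 Selectivity index was calculated as CC50 in Vero (T. cruzi) or THP-1 (L. infantum) cells divided by parasite IC50. Both values came from 72 h mammalian-cell MTT assays and the parasite assays; SI ≥ 3 was defined as parasite-selective.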

[2] = Selectivity index, ratio of CC50 for African green monkey Vero cells to IC50 for amastigote stage of Trypanosoma cruzi; format: functional; procedure, shortened: as §1
Trypanosoma cruzi [3] = experiment: Antiparasitic activity against amastigote stage of Trypanosoma cruzi infected in Vero cells assessed as parasite growth inhibition after 24 hrs by hemocytometery; format: functional, organism-based; settings: Trypanosoma cruzi, Vero, 24 h; read-out: IC50
Procedure, shortened: (§2)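 Host cells were Vero for T. cruzi (infected with tissue-derived trypomastigotes) and THP-1 (PMA-transformed, 10 ng/mL) for L. (L.) infantum (infected with late-phase promastigotes), at 1:10 cell:parasite for 24 h. Serial dilutions were given as two doses, the second on day 3 with a medium change. Read-out was % infected cells on methanol-fixed, Giemsa-stained slides (300 cells). IC50 came from sigmoidal regression; experiments in duplicate, concentrations in triplicate.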

Trypanosoma cruzi [4] = experiment: Antiparasitic activity against epimastigote stage of Trypanosoma cruzi infected in Vero cells assessed as parasite growth inhibition […] by hemocytometery; format: functional, organism-based
Procedure, shortened: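 Exponential-phase T. cruzi Sylvio X10 epimastigotes (LIT medium with hiFCS) or L. (L.) infantum MHOM/BR/74/PP75 promastigotes (RPMI 1640, hemin, HEPES, 10% hiFCS) were exposed to threefold serial dilutions (0.3–300 µg/mL) for 72 h at 28 °C. Viable parasites were counted by hemocytometer with 0.25% eosin yellow. IC50 came from sigmoidal regression, given as mean ± SD.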

[5] = Cytotoxicity against African green monkey Vero cells; format: cell-based; settings: chlorocebus sabaeus
Procedure, shortened: (§3)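 Vero monolayers or THP-1 cells (made adherent with 10 ng/mL PMA), in RPMI 1640 with 10% hiFCS, were exposed to compound (0.3–300 µg/mL) for 72 h at 37 °C, 5% CO2. Viability was measured by MTT, with formazan dissolved in DMSO and read at 580 nm. % cytotoxicity was calculated against untreated cells; CC50 came from sigmoidal regression, given as mean ± SD.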

Leishmania infantum [6] = experiment: Antiparasitic activity against promastigote stage of Leishmania infantum assessed as parasite growth inhibition after 72 hrs by hemocytometery
[7] = Cytotoxicity against human THP1 cells; format: cell-based; settings: THP-1 cells; procedure, shortened: as §3
Leishmania infantum [8] = experiment: Antiparasitic activity against amastigote stage of Leishmania infantum infected in THP1 cells assessed as parasite growth inhibition after 24 hrs by hemocytometery; format: functional, organism-based, THP-1; settings: Leishmania infantum, THP-1, 24 h; read-out: IC50; procedure, shortened: as §2
[9] = Selectivity index, ratio of CC50 for human THP1 cells to IC50 for promastigote stage of Leishmania infantum; format: functional, THP-1; procedure, shortened: as §1

Compound: CC1CS(=O)(=O)CCN1/N=C/c1ccc([N+](=O)[O-])o1 (centres undefined) [NIFURTIMOX]
- Selectivity Index [1]: 17
- Selectivity Index [2]: 43
- IC50 (Trypanosoma cruzi [3]): 1.6 µM
- IC50 (Trypanosoma cruzi [4]): 4 µM
- CC50 [5]: 67.5 µM

Compound: Cc1ccsc1[C@@H]1C[C@H]2Cc3cc(Cl)ccc3N1O2 (racemic)
- IC50 (Leishmania infantum [6]): 32.3 µM
- Selectivity Index [1]: 15.6
- CC50 [7]: 250 µM
- IC50 (Leishmania infantum [8]): > 344 µM
- Selectivity Index [2]: 1.9
- IC50 (Trypanosoma cruzi [3]): 99 µM
- IC50 (Trypanosoma cruzi [4]): 11.7 µM
- CC50 [5]: 183 µM
- Selectivity Index [9]: 7.7

Compound: Cc1ccc([C@@H]2C[C@H]3Cc4cc(Cl)ccc4N2O3)s1 (racemic)
- IC50 (Leishmania infantum [6]): 32.3 µM
- Selectivity Index [1]: 46.1
- CC50 [7]: > 2060 µM
- IC50 (Leishmania infantum [8]): > 344 µM
- Selectivity Index [2]: 11.3
- IC50 (Trypanosoma cruzi [3]): 101 µM
- IC50 (Trypanosoma cruzi [4]): 24.8 µM
- CC50 [5]: 1140 µM
- Selectivity Index [9]: >63.8

Compound: Cc1ccsc1[C@@H]1C[C@H](O)Cc2cc(Cl)ccc2N1 (relative stereo)
- IC50 (Leishmania infantum [6]): 72.9 µM
- Selectivity Index [1]: 4.2
- CC50 [7]: 181 µM
- IC50 (Leishmania infantum [8]): > 341 µM
- Selectivity Index [2]: 4.8
- IC50 (Trypanosoma cruzi [3]): 41.5 µM
- IC50 (Trypanosoma cruzi [4]): 47.9 µM
- CC50 [5]: 200 µM
- Selectivity Index [9]: 2.5

Compound: Fc1ccc2c(c1)C[C@@H]1C[C@@H](c3ccco3)N2O1 (racemic)
- IC50 (Leishmania infantum [6]): 83.2 µM
- Selectivity Index [1]: >8.6
- CC50 [7]: > 1220 µM
- IC50 (Leishmania infantum [8]): > 136 µM
- Selectivity Index [2]: >5.8
- IC50 (Trypanosoma cruzi [3]): 70.1 µM
- IC50 (Trypanosoma cruzi [4]): 47.7 µM
- CC50 [5]: > 408 µM
- Selectivity Index [9]: >14.7

Compound: O=[N+]([O-])c1ccc([C@@H]2C[C@H]3Cc4cc(F)ccc4N2O3)o1 (racemic)
- IC50 (Leishmania infantum [6]): 10.7 µM
- Selectivity Index [1]: 14.2
- CC50 [7]: 539 µM
- IC50 (Leishmania infantum [8]): > 115 µM
- Selectivity Index [2]: 1.5
- IC50 (Trypanosoma cruzi [3]): 284 µM
- IC50 (Trypanosoma cruzi [4]): 29.7 µM
- CC50 [5]: 422 µM
- Selectivity Index [9]: 50.4

Compound: Cc1ccc([C@@H]2C[C@H]3Cc4cc(OC(F)(F)F)ccc4N2O3)o1 (racemic)
- IC50 (Leishmania infantum [6]): 10.8 µM
- Selectivity Index [1]: 4.6
- CC50 [7]: 176 µM
- IC50 (Leishmania infantum [8]): > 308 µM
- Selectivity Index [2]: 2
- IC50 (Trypanosoma cruzi [3]): 212 µM
- IC50 (Trypanosoma cruzi [4]): 89.2 µM
- CC50 [5]: 414 µM
- Selectivity Index [9]: 16.3

Compound: O=[N+]([O-])c1ccc([C@@H]2C[C@H]3Cc4ccccc4N2O3)o1 (racemic)
- IC50 (Leishmania infantum [6]): 107 µM
- Selectivity Index [1]: 1
- CC50 [7]: 234 µM
- IC50 (Leishmania infantum [8]): > 368 µM
- IC50 (Trypanosoma cruzi [3]): > 122 µM
- IC50 (Trypanosoma cruzi [4]): 53 µM
- CC50 [5]: 51.4 µM
- Selectivity Index [9]: 2.2

Compound: Cc1ccc([C@@H]2C[C@H]3Cc4cc(F)ccc4N2O3)s1 (racemic)
- IC50 (Leishmania infantum [6]): 92 µM
- Selectivity Index [1]: 30.6
- CC50 [7]: 234 µM
- IC50 (Leishmania infantum [8]): > 121 µM
- IC50 (Trypanosoma cruzi [3]): > 364 µM
- IC50 (Trypanosoma cruzi [4]): 30.9 µM
- CC50 [5]: 944 µM
- Selectivity Index [9]: 2.5

Compound: Cc1ccc([C@@H]2C[C@H](O)Cc3cc(Cl)ccc3N2)s1 (relative stereo)
- IC50 (Leishmania infantum [6]): 64.4 µM
- Selectivity Index [1]: 10.5
- CC50 [7]: > 2050 µM
- IC50 (Leishmania infantum [8]): > 341 µM
- IC50 (Trypanosoma cruzi [3]): > 114 µM
- IC50 (Trypanosoma cruzi [4]): 14.6 µM
- CC50 [5]: 154 µM
- Selectivity Index [9]: >31.8

Compound: Cc1ccc([C@@H]2C[C@H]3Cc4cc(Cl)ccc4N2O3)o1 (racemic)
- IC50 (Leishmania infantum [6]): 19.1 µM
- Selectivity Index [1]: 25.1
- CC50 [7]: 374 µM
- IC50 (Leishmania infantum [8]): > 130 µM
- Selectivity Index [2]: 3.7
- IC50 (Trypanosoma cruzi [3]): 312 µM
- IC50 (Trypanosoma cruzi [4]): 46.2 µM
- CC50 [5]: 1160 µM
- Selectivity Index [9]: 19.6

Compound: O[C@@H]1Cc2cc(OC(F)(F)F)ccc2N[C@H](c2ccoc2)C1 (relative stereo)
- IC50 (Leishmania infantum [6]): 43.1 µM
- Selectivity Index [1]: 0.2
- CC50 [7]: 460 µM
- IC50 (Leishmania infantum [8]): > 106 µM
- IC50 (Trypanosoma cruzi [3]): > 106 µM
- IC50 (Trypanosoma cruzi [4]): 602 µM
- CC50 [5]: 95.4 µM
- Selectivity Index [9]: 10.7

Compound: O[C@@H]1Cc2cc(F)ccc2N[C@H](c2cccs2)C1 (relative stereo)
- IC50 (Leishmania infantum [6]): 120 µM
- Selectivity Index [1]: 0.3
- CC50 [7]: 190 µM
- IC50 (Leishmania infantum [8]): > 380 µM
- IC50 (Trypanosoma cruzi [3]): > 380 µM
- IC50 (Trypanosoma cruzi [4]): 764 µM
- CC50 [5]: 218 µM
- Selectivity Index [9]: 1.6

Compound: Cn1cccc1[C@@H]1C[C@H]2Cc3cc(F)ccc3N1O2 (mixture of isomers)
- IC50 (Leishmania infantum [6]): 316 µM
- Selectivity Index [1]: 1.3
- CC50 [7]: 2180 µM
- IC50 (Leishmania infantum [8]): > 387 µM
- IC50 (Trypanosoma cruzi [3]): > 387 µM
- IC50 (Trypanosoma cruzi [4]): 414 µM
- CC50 [5]: 533 µM
- Selectivity Index [9]: 6.9

Compound: Cc1ccc([C@@H]2C[C@H]3Cc4cc(F)ccc4N2O3)o1 (racemic)
- IC50 (Leishmania infantum [6]): 102 µM
- Selectivity Index [1]: 5.6
- CC50 [7]: 338 µM
- IC50 (Leishmania infantum [8]): > 128 µM
- IC50 (Trypanosoma cruzi [3]): > 386 µM
- IC50 (Trypanosoma cruzi [4]): 192 µM
- CC50 [5]: 1080 µM
- Selectivity Index [9]: 3.3

Compound: O[C@@H]1Cc2cc(Cl)ccc2N[C@H](c2cccs2)C1 (relative stereo)
- IC50 (Leishmania infantum [6]): 49.5 µM
- Selectivity Index [1]: 1.7
- CC50 [7]: 115 µM
- IC50 (Leishmania infantum [8]): > 119 µM
- IC50 (Trypanosoma cruzi [3]): > 119 µM
- IC50 (Trypanosoma cruzi [4]): 95.1 µM
- CC50 [5]: 164 µM
- Selectivity Index [9]: 2.3

Compound: Fc1ccc2c(c1)C[C@@H]1C[C@@H](c3ccoc3)N2O1 (racemic)
- IC50 (Leishmania infantum [6]): 103 µM
- Selectivity Index [1]: >8.1
- CC50 [7]: > 1220 µM
- IC50 (Leishmania infantum [8]): > 408 µM
- IC50 (Trypanosoma cruzi [3]): > 408 µM
- IC50 (Trypanosoma cruzi [4]): 151 µM
- CC50 [5]: > 1220 µM
- Selectivity Index [9]: 11.9

Compound: O=[N+]([O-])c1ccc([C@@H]2C[C@H]3Cc4cc(OC(F)(F)F)ccc4N2O3)o1 (racemic)
- IC50 (Leishmania infantum [6]): 66.6 µM
- CC50 [7]: 404 µM
- IC50 (Leishmania infantum [8]): > 281 µM
- IC50 (Trypanosoma cruzi [3]): > 281 µM
- IC50 (Trypanosoma cruzi [4]): > 843 µM
- CC50 [5]: 214 µM
- Selectivity Index [9]: 6.1

Compound: Cc1ccsc1[C@@H]1C[C@H](O)Cc2ccccc2N1 (relative stereo)
- IC50 (Leishmania infantum [6]): 156 µM
- Selectivity Index [1]: 4.3
- CC50 [7]: 579 µM
- IC50 (Leishmania infantum [8]): > 128 µM
- IC50 (Trypanosoma cruzi [3]): > 128 µM
- IC50 (Trypanosoma cruzi [4]): 143 µM
- CC50 [5]: 616 µM
- Selectivity Index [9]: 3.7

Compound: Clc1ccc2c(c1)C[C@@H]1C[C@@H](c3cccs3)N2O1 (racemic)
- IC50 (Leishmania infantum [6]): 20.7 µM
- Selectivity Index [1]: >14.2
- CC50 [7]: > 361 µM
- IC50 (Leishmania infantum [8]): > 120 µM
- IC50 (Trypanosoma cruzi [3]): > 120 µM
- IC50 (Trypanosoma cruzi [4]): 25.4 µM
- CC50 [5]: > 361 µM
- Selectivity Index [9]: >17.5

Compound: Cc1ccc([C@@H]2C[C@H]3Cc4cc(OC(F)(F)F)ccc4N2O3)s1 (racemic)
- IC50 (Leishmania infantum [6]): 10.5 µM
- Selectivity Index [1]: 3.9
- CC50 [7]: 282 µM
- IC50 (Leishmania infantum [8]): > 293 µM
- IC50 (Trypanosoma cruzi [3]): > 293 µM
- IC50 (Trypanosoma cruzi [4]): 43.9 µM
- CC50 [5]: 170 µM
- Selectivity Index [9]: 26.8

Compound: Clc1ccc2c(c1)C[C@@H]1C[C@@H](c3ccco3)N2O1 (racemic)
- IC50 (Leishmania infantum [6]): 47.3 µM
- Selectivity Index [1]: 6.7
- CC50 [7]: > 1150 µM
- IC50 (Leishmania infantum [8]): > 128 µM
- IC50 (Trypanosoma cruzi [4]): 53.1 µM
- CC50 [5]: 353 µM
- Selectivity Index [9]: >24.3

Compound: FC(F)(F)Oc1ccc2c(c1)C[C@@H]1C[C@@H](c3ccoc3)N2O1 (racemic)
- IC50 (Leishmania infantum [6]): 25.2 µM
- Selectivity Index [1]: 0.9
- CC50 [7]: > 1930 µM
- IC50 (Leishmania infantum [8]): > 322 µM
- IC50 (Trypanosoma cruzi [3]): > 107 µM
- IC50 (Trypanosoma cruzi [4]): 192 µM
- CC50 [5]: 180 µM
- Selectivity Index [9]: >76.6

Compound: c1coc([C@@H]2C[C@H]3Cc4ccccc4N2O3)c1 (racemic)
- IC50 (Leishmania infantum [6]): 45.3 µM
- Selectivity Index [1]: 6.8
- CC50 [7]: 663 µM
- IC50 (Leishmania infantum [8]): > 440 µM
- IC50 (Trypanosoma cruzi [3]): > 440 µM
- IC50 (Trypanosoma cruzi [4]): 229 µM
- CC50 [5]: 1560 µM
- Selectivity Index [9]: 14.7
